In assay [1] the target is P2Y purinoceptor 1 (Meleagris gallopavo) (UniProt P49652). The assay is described as follows: Antagonist activity at P2Y1 receptor measured as capacity to inhibit phospholipase C stimulation elicited by 10 nM 2-MeSATP. The class given is functional. In short, it runs like this:
(§1)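 The PLC assay uses [3H]inositol-labelled turkey erythrocyte ghosts (~175 μg protein) in HEPES buffer, pH 7.0, with 1 μM GTPγS. Ghosts are incubated 5 min at 30 °C with 10 nM 2-MeSATP plus graded analogue concentrations. [3H]inositol phosphates are separated by anion exchange. IC50 is the concentration inhibiting 50% of the 2-MeSATP response. Maximal inhibition is 100 minus residual stimulation at the top concentration. Each curve was run at least 3 times in duplicate or triplicate.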

For assay [2] the target is unchanged. The assay is described as follows: Agonist activity at P2Y1 receptor measured as capacity to stimulate phospholipase C in turkey erythrocyte membranes. The class given is functional, cell membranes. In short, it runs like this: (§2)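 Turkey erythrocytes labelled with 2-[3H]myo-inositol in inositol-free DMEM for 18–24 h at 37 °C, 5% CO2. Ghosts made by hypotonic lysis. Labelled ghosts (~175 μg protein) incubated 5 min at 30 °C with 1 μM GTPγS and test nucleotide at pH 7.0 (HEPES, KCl, CaCl2, MgSO4, EGTA). Total [3H]inositol phosphates measured by anion-exchange chromatography. EC50 from four-parameter logistic fit. Efficacy is relative to a maximal 2-MeSATP response in the same experiment.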

The target in assay [3] is T1, P2Y purinoceptor 1 (Meleagris gallopavo, UniProt P49652). The assay is described as follows: Antagonist activity at P2Y1 receptor measured as capacity to inhibit 50% of phospholipase C stimulation elicited by 10 nM 2-MeSATP. The class given is functional. In a few lines:
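Ghosts are incubated 5 min at 30 °C with 10 nM 2-MeSATP plus graded analogue concentrations. [3H]inositol phosphates are separated by anion exchange. Maximal inhibition is 100 minus residual stimulation at the top concentration. Each curve was run at least 3 times in duplicate or triplicate.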

The target in assay [4] is T1, P2Y purinoceptor 1. The assay is described as follows: Agonist activity at P2Y1 receptor measured as capacity to stimulate 50% phospholipase C in turkey erythrocyte membranes. The class given is functional, cell membranes. In a few lines: as §2
Assay [5] deals with P2Y purinoceptor 1 (Meleagris gallopavo) (UniProt P49652). The assay is described as follows: Agonist activity at P2Y1 receptor measured as capacity to stimulate phospholipase C in turkey erythrocyte membranes; NE=No effect. The class given is functional, cell membranes. In a few lines: as §2
Assay [6] has the same target. The assay is described as follows: Antagonist activity at P2Y1 receptor measured as capacity to inhibit phospholipase C stimulation elicited by 10 nM 2-MeSATP; NE=No effect. The class given is functional. In a few lines:
as §1

Assay [7] shares this target. The assay is described as follows: Antagonist activity at P2Y1 receptor measured as capacity to inhibit phospholipase C stimulation elicited by 10 nM 2-MeSATP; Small inhibition at 30-100 uM. The class given is functional. Conditions: filed as antagonist. In a few lines:
as §1

Assay [8] shares this target. The assay is described as follows: Antagonist activity at P2Y1 receptor measured as capacity to inhibit phospholipase C stimulation elicited by 10 nM 2-MeSATP; No effect or small inhibition. The class given is functional. In a few lines:
as §1

Assay [9] has the same target. The assay is described as follows: Agonist activity at P2Y1 receptor measured as capacity to stimulate phospholipase C in turkey erythrocyte membranes; No effect or small inhibition. The class given is functional, cell membranes. In short, it runs like this:
as §2

The values that follow come from ChEMBL document CHEMBL1131110, “Deoxyadenosine bisphosphate derivatives as potent antagonists at P2Y1 receptors” (J Med Chem, 1998).

Active and inactive are the calls of the source. The rule behind the calls is not given here.

Chain of P2Y purinoceptor 1 (Meleagris gallopavo) (P49652 whole entry): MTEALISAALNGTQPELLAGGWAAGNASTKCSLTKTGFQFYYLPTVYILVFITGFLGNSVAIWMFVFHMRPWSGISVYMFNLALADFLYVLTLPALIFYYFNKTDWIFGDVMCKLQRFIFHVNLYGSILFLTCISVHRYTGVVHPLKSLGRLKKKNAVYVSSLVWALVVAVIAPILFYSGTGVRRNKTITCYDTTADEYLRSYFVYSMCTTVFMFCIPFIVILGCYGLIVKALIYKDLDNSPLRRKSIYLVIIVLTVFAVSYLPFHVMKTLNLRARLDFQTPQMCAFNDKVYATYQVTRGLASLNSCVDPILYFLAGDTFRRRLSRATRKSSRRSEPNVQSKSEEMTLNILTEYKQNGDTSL
T1 sequence (P49652 whole entry): as above

In general, IC50 refers to the concentration that inhibits the measured activity by half. Broadly, the EC50 is the midpoint of the concentration-response curve. Turning to `Nc1ncnc2c1ncn2C1O[C@H](COP(=O)(O)OP(=O)(O)OC2O[C@H](CO)[C@@H](O)[C@H]2O)[C@@H](O)[C@H]1OP(=O)(O)O` (stereo not given in full), the Max inhibition in assay [1] is 50%. In assay [2], this molecule returned a Max increase of 50%. The same molecule returned an IC50 in assay [3] above 100 µM. The molecule further gave an EC50 in assay [4] above 100 µM.
The molecule `CC(C)(COP(=O)(O)OP(=O)(O)OC[C@H]1O[C@@H](n2cnc3c(N)ncnc32)[C@H](OP(=O)(O)O)[C@@H]1O)C(O)C(=O)NCCC(=O)NCCS` (stereo not given in full) yielded a Max inhibition in [1] of 72%. In assay [2], the Max increase amounted to 43%. In assay [3], this molecule displayed an IC50 of 73 µM. In assay [4], this molecule displayed an EC50 above 100 µM.
On the same counts, the results for `CO[C@@H]1[C@H](OP(=O)(O)O)[C@@H](COP(=O)(O)O)O[C@H]1n1cnc2c(N)ncnc21` are 65%, 35%, 12.4 µM and 12.9 µM.
With `Nc1ncnc2c1ncn2[C@H]1C[C@H](OP(=O)(O)O)[C@@H](COP(=O)(O)O)O1`, in assay [1], the Max inhibition was determined as 87%. Also, the Max increase in [2] amounted to 12%. In [3], the IC50 stood at 5.76 µM. Further, the EC50 in assay [4] was 6.26 µM.
As to `Nc1ncnc2c1ncn2[C@H]1C[C@H](OP(O)(O)=S)[C@@H](COP(O)(O)=S)O1`, the Max inhibition in [1] stood at 91%. For the same molecule, the Max increase in assay [2] amounted to 9%. In [3], this molecule gave an IC50 of 88 µM.
As to `C[n+]1cnc2c(ncn2[C@H]2C[C@H](OP(=O)(O)O)[C@@H](COP(=O)(O)O)O2)c1N`, in assay [5], the Max increase entry was “inactive”. This molecule had a Max inhibition in [1] of 100%. The IC50 in [3] turned out to be 54.9 µM.
On the same counts, the results for `CCNc1ncnc2c1ncn2[C@H]1C[C@H](OP(=O)(O)O)[C@@H](COP(=O)(O)O)O1` are “inactive”, 100% and 1.08 µM.
Molecule `CNc1ncnc2c1ncn2C1OC(COP(=O)(O)O)CC1OP(=O)(O)O` (stereo not given) registered a Max inhibition in assay [1] of 90%. In addition, the Max increase in assay [2] amounted to 13%. Also, in assay [3], the IC50 is 0.324 µM.
`Nc1ncnc2c1ncn2C1OC(CCl)CC1OP(=O)(O)O` (stereo not given): in assay [5], the Max increase result was “inactive”. Also, the Max inhibition result in [6] was “inactive”.
On to `Nc1nc(Cl)nc2c1ncn2[C@H]1C[C@H](OP(=O)(O)O)[C@@H](COP(=O)(O)O)O1`, for which, in assay [1], the Max inhibition is 80%. In addition, the Max increase in assay [2] stood at 19%. In assay [3], this molecule gave an IC50 of 2.01 µM. The molecule further gave an EC50 in [4] of 0.651 µM.
On to `O=C(Nc1ncnc2c1ncn2[C@H]1C[C@H](OP(=O)(O)O)[C@@H](COP(=O)(O)O)O1)c1ccccc1`, for which, in assay [5], the Max increase entry is “inactive”. For the same molecule, in assay [6], the Max inhibition result is “inactive”.
In the case of `CN(C)c1ncnc2c1ncn2[C@H]1C[C@H](OP(=O)(O)O)[C@@H](COP(=O)(O)O)O1`, the Max increase entry in assay [5] was “inactive”. For the same molecule, the Max inhibition in [1] came to 70%. The same molecule gave an IC50 in assay [3] of 46.7 µM.
Take `Nc1ncnc2c1ncn2[C@@H]1O[C@H](COP(=O)(O)O)[C@@H](O)[C@H]1OP(=O)(O)O`: the Max inhibition in assay [1] turned out to be 75%. In assay [2], this molecule yielded a Max increase of 25%. Also, the IC50 in assay [3] amounted to 8.46 µM. In [4], the EC50 stood at 1.37 µM.
On the same counts, the results for `CSc1nc(N)c2ncn([C@H]3C[C@H](OP(=O)(O)O)[C@@H](COP(=O)(O)O)O3)c2n1` are 77%, 22%, 2.11 µM and 0.55 µM.
Turning to `Nc1ncnc2c1nc(Br)n2[C@H]1C[C@H](OP(=O)(O)O)[C@@H](COP(=O)(O)O)O1`, the Max increase result in assay [5] is “inactive”. The same molecule had a Max inhibition in [1] of 100%. The IC50 in [3] is 36.7 µM.
Turning to `CCCNc1ncnc2c1ncn2[C@H]1C[C@H](OP(=O)(O)O)[C@@H](COP(=O)(O)O)O1`, in assay [7], the Max inhibition result was “Partial antagonist”. The Max increase result in [5] was “inactive”.
As to `Nc1ncnc2c1ncn2[C@@H]1O[C@H](COP(=O)(O)O)[C@H]2OP(=O)(O)O[C@H]21`, the Max inhibition in assay [1] is 73%. In assay [2], this molecule showed a Max increase of 43%.
Take `CSc1ncnc2c1ncn2[C@H]1C[C@H](OP(=O)(O)O)[C@@H](COP(=O)(O)O)O1`: in assay [5], the Max increase result is “inactive”. The Max inhibition in assay [1] was found to be 78%. The molecule also showed an IC50 in [3] of 29.1 µM.
`O=P(O)(O)OC[C@H]1O[C@@H](n2cnc3c2ncn2ccnc32)C[C@@H]1OP(=O)(O)O`: the Max increase result in assay [5] was “inactive”. Besides, in [6], the Max inhibition result was “inactive”.
In assay [1], `Nc1ncnc2c1ncn2C1OC(COP(=O)(O)O)CC1OP(=O)(O)O` (stereo not given) gave a Max inhibition of 81%. The same molecule returned a Max increase in assay [2] of 16%. Half-maximal inhibition in assay [3] (IC50) was put at 11 µM. The molecule further gave an EC50 in assay [4] of 8.33 µM.
Regarding `O=c1[nH]cnc2c1ncn2[C@H]1C[C@H](OP(=O)(O)O)[C@@H](COP(=O)(O)O)O1`, the Max inhibition entry in assay [7] is “Partial antagonist”. The Max increase result in assay [5] is “inactive”.
Take `NCCCCCCNc1ncnc2c1ncn2[C@@H]1O[C@H](COP(=O)(O)O)[C@@H](O)[C@H]1OP(=O)(O)O`: the Max increase entry in assay [5] was “inactive”. For the same molecule, the Max inhibition result in [6] is “inactive”.
As to `O=P(O)(O)OC[C@H]1O[C@@H](n2cnc3c(Cl)ncnc32)C[C@@H]1OP(=O)(O)O`, the Max inhibition result in [8] is “inactive”. The Max increase entry in [9] is “inactive”.
Turning to `Nc1ncnc2c1ncn2[C@@H]1O[C@H](COP(=O)(O)O)[C@@H](OP(=O)(O)O)[C@H]1O`, in [1], the Max inhibition was 77%. This molecule also had a Max increase in assay [2] of 21%. In assay [3], this molecule displayed a concentration for half-maximal inhibition (IC50) of 4.19 µM. Moreover, in assay [4], the EC50 turned out to be 1.28 µM.
For `Nc1ncnc2c1ncn2[C@@H]1O[C@H](COP(=O)(O)O)[C@H]2O[P@](=O)(O)O[C@H]21`, in assay [3], the midpoint of inhibition, the IC50, lay at 12.7 µM. Moreover, the EC50 in assay [4] worked out at 40.9 µM.
